# Experiments:
# [1] = system: Mycobacterium tuberculosis; test: Antitubercular activity against isoniazid-resistant Mycobacterium tuberculosis H37Rv ATCC 35822 after 7 days under normoxic condition by microplate Alamar blue assay; type: functional; conditions: H37Rv ATCC 35822, 168 h
# In short: (§1)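 Replicating, normoxic cultures in Middlebrook 7H12 medium, exposed to compound for 7 d at 37 °C. Resazurin plus Tween 80 then added for a further 24 h at 37 °C. Fluorescence read at ex/em 530/590 nm. MIC is the lowest concentration giving 90% lower fluorescence than controls.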
# [2] = system: Mycobacterium tuberculosis; test: Antitubercular activity against rifampin-resistant Mycobacterium tuberculosis H37Rv ATCC 35838 after 7 days under normoxic condition by microplate Alamar blue assay; type: functional; conditions: H37Rv ATCC 35838, 168 h; in short: as §1
SMILES,MIC90 [1] [µM],MIC90 [2] [µM]
O=C(/C=C/c1ccc([N+](=O)[O-])o1)c1ccc(Br)cc1,0.58,0.76
O=C(/C=C/c1ccc([N+](=O)[O-])o1)c1ccc(N2CCCCC2)cc1,< 0.03,0.07
O=C(/C=C/c1ccc([N+](=O)[O-])o1)c1ccc(N2CCOCC2)cc1,0.11,0.55
COc1ccc(/C=C/C(=O)c2cccc(Br)c2)cc1,4.94,9.28
COc1ccc(/C=C/C(=O)c2cccc(I)c2)cc1,7.75,8.31
CC(C)(C)c1ccc(C(=O)/C=C/c2ccc([N+](=O)[O-])s2)cc1,0.15,0.14
Cc1cccc(C(=O)/C=C/c2ccc([N+](=O)[O-])o2)c1,1.93,3.78
O=C(/C=C/c1ccc([N+](=O)[O-])o1)c1ccc(-n2ccnc2)cc1,1.44,1.19
O=C(/C=C/c1ccc([N+](=O)[O-])o1)c1ccc(N2CCNCC2)cc1,0.19,0.76
Cc1ccc(C(=O)/C=C/c2ccc([N+](=O)[O-])s2)cc1,0.96,1.21
O=C(/C=C/c1ccc([N+](=O)[O-])o1)c1ccc(C2CCCCC2)cc1,1.23,1.12
O=C(/C=C/c1ccc([N+](=O)[O-])o1)c1ccc(I)cc1,1.08,1.18
CC(C)(C)c1ccc(C(=O)/C=C/c2ccc([N+](=O)[O-])o2)cc1,0.22,0.29
Cc1ccccc1C(=O)/C=C/c1ccc([N+](=O)[O-])o1,1.07,1.08
CSc1ccc(C(=O)/C=C/c2ccc([N+](=O)[O-])s2)cc1,0.22,0.14
O=C(/C=C/c1ccc([N+](=O)[O-])o1)c1ccc(-c2ccccc2)cc1,0.29,3.45
O=C(/C=C/c1ccc([N+](=O)[O-])s1)c1ccc(-n2ccnc2)cc1,0.3,0.6
CCCCc1ccc(C(=O)/C=C/c2ccc([N+](=O)[O-])s2)cc1,0.31,0.48
CCCCc1ccc(C(=O)/C=C/c2ccc([N+](=O)[O-])o2)cc1,2.23,4.7
O=C(/C=C/c1ccc(Cl)s1)c1ccc(-n2ccnc2)cc1,9.03,8.89
O=C(/C=C/c1ccc([N+](=O)[O-])o1)c1cccc(Br)c1,1.12,1.88
CSc1ccc(C(=O)/C=C/c2ccc([N+](=O)[O-])o2)cc1,0.8,0.24
NNC(=O)c1ccncc1 [ISONIAZID],> 5,–
CO[C@H]1/C=C/O[C@@]2(C)Oc3c(C)c(O)c4c(O)c(c(/C=N/N5CCN(C)CC5)c(O)c4c3C2=O)NC(=O)/C(C)=C\C=C\[C@H](C)[C@H](O)[C@@H](C)[C@@H](O)[C@@H](C)[C@H](OC(C)=O)[C@@H]1C [RIFAMPIN],–,> 1
